Experimental data taken from PubChem BioAssay AID492978 (The Scripps Research Institute Molecular Screening Center, 2010).
Active and inactive are the calls of the source.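 How the source made its calls: active means inhibition of the malaria parasite aminopeptidase at 45% or more; inactive means inhibition below 45%.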

Molecular target: Aminopeptidase N (Plasmodium falciparum (isolate 3D7)) (UniProt O96935)
Experiment: recombinant PfM1AAP inhibitors, late-stage follow-up, biochemical, fluorescence, recombinant enzyme, assay provider (AID 492978)
Settings: H-Leu-NHMec fluorescence, at 5 µM, active compounds read high
Outline: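 Test system – recombinant P. falciparum M1 aminopeptidase · Input – enzyme at 1 µg/mL · Medium – 25 mM Tris-HCl buffer, pH 7.5 · Read-out basis – % inhibition relative to uninhibited enzyme · Schedule – 10 min enzyme–compound preincubation, then 30 min kinetic read · Control set – no-inhibitor enzyme wells and no-enzyme background wells · Technique – kinetic fluorescence, excitation 370 nm, emission 460 nm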

Sequence of Aminopeptidase N (Plasmodium falciparum (isolate 3D7)) (O96935 whole entry, looked up): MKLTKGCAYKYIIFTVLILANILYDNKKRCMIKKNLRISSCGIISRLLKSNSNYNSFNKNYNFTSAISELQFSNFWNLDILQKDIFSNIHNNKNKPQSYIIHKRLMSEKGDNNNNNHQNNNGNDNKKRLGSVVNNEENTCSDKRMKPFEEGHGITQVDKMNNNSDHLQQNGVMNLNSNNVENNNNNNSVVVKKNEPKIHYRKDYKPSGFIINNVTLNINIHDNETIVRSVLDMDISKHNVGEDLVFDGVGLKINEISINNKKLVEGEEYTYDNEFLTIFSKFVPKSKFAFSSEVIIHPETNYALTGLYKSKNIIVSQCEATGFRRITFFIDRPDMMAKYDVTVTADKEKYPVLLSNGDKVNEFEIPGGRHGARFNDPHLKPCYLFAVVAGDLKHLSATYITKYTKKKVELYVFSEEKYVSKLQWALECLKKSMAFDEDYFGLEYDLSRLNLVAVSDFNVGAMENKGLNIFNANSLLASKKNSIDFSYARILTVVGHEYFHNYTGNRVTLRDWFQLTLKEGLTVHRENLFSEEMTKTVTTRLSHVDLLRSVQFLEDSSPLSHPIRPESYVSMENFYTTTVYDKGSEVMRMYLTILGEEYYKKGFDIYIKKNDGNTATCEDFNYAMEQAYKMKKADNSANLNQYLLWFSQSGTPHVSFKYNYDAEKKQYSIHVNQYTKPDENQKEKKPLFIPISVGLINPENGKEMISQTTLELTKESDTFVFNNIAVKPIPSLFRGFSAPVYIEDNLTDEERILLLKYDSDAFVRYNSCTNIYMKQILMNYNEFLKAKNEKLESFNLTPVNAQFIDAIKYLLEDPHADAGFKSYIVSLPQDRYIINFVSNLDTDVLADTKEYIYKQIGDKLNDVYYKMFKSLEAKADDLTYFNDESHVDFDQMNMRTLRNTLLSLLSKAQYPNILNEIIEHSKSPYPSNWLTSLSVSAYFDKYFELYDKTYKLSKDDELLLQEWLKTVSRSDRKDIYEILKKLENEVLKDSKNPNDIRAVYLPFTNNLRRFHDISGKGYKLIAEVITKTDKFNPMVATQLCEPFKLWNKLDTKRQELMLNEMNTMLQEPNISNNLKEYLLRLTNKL

Row | Structure (SMILES) | inhibition
1 | COc1ccc(OC)c(/C=C2\SC(=S)N(C(C(=O)O)c3ccccc3)C2=O)c1 (stereo not drawn) | 16% (inactive)
2 | O=C(NCCC1=CCCCC1)C1CCN(S(=O)(=O)c2ccc(Br)s2)CC1 | 45%
3 | O=C1N=c2ccccc2=C1c1sc(=S)n(NC(=O)c2ccccc2)c1O | 13% (inactive)
4 | COc1ccccc1-c1nc2ccccc2c(=O)n1NC(=O)c1cccs1 | 38% (inactive)
5 | O=C1/C(=C/c2cccs2)SC(=S)N1NS(=O)(=O)c1ccccc1 | 20% (inactive)
6 | CC(=O)N1N=C(c2c(O)n(C)c(=O)n(C)c2=O)CC1c1ccccc1 (stereo not drawn) | 7% (inactive)
7 | O=C(O)CCC(=O)N1N=C(c2c(-c3ccccc3)c3cc(Cl)ccc3[nH]c2=O)CC1c1cccs1 (stereo not drawn) | 13% (inactive)
8 | O=C1N=c2ccccc2=C1c1sc(=S)n(NC(=O)c2cccc(O)c2)c1O | 48%
9 | O=C(NCc1cccc(F)c1)C1CCN(S(=O)(=O)Cc2ccccc2)CC1 | 69%
10 | O=C(NCc1ccco1)C1CCCN(S(=O)(=O)c2cccc3nonc23)C1 (stereo not drawn) | 17% (inactive)
11 | O=C(O)CCC(=O)N1N=C(c2c(-c3ccccc3)c3cc(Cl)ccc3[nH]c2=O)CC1c1ccco1 (stereo not drawn) | 13% (inactive)
12 | O=C(Nn1c(C2CCC2)nc2ccccc2c1=O)c1cccs1 | 8% (inactive)
13 | COc1ccc(C2CC(c3c(-c4ccccc4)c4cc(Cl)ccc4[nH]c3=O)=NN2C(=O)CCC(=O)O)cc1 (stereo not drawn) | 0% (inactive)
